Test results taken from ChEMBL document CHEMBL1165950, “Design and synthesis of new potent anticancer pyrazoles with high FLT3 kinase inhibitory selectivity” (Bioorg Med Chem, 2010).

Assays:
Format in all cases: functional
MDA-MB-435 [1] = test: Growth inhibition of human MDA-MB-435 cells after 48 hrs by sulforhodamine B assay; settings: MDA-MB-435, 48 h
Procedure, shortened: (§1)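 NCI 60-cell screen, five-dose mode. Cells grown in RPMI 1640 with 5% FBS and 2 mM L-glutamine and plated at 5000-40,000 cells/well according to doubling time. After 24 h preincubation, a Tz plate was TCA-fixed. Five concentrations (10-fold or 1/2 log dilutions) were applied for 48 h at 37 °C. SRB staining read at 515 nm. IC50 taken from [(Ti-Tz)/(C-Tz)]×100 = 50.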

HT-29 = test: Growth inhibition of human HT-29 cells after 48 hrs by sulforhodamine B assay; settings: HT-29, 48 h; procedure, shortened: as §1
HCT-116 = test: Cytotoxicity against human HCT116 cells assessed as cell growth at 0.001 uM after 48 hrs by sulforhodamine B assay; settings: HCT-116, 48 h, read-out: Activity
LOX IMVI [2] = test: Cytotoxicity against human LOXIMVI cells assessed as cell growth at 0.001 uM after 48 hrs by sulforhodamine B assay; settings: read-out: Activity
NCI-H460 [3] = test: Cytotoxicity against human NCI-H460 cells assessed as cell growth at 100 nM after 48 hrs by sulforhodamine B assay; settings: NCI-H460, 48 h, read-out: Activity
UACC-257 [4] = test: Cytotoxicity against human UACC257 cells assessed as cell growth at 0.001 uM after 48 hrs by sulforhodamine B assay; settings: UACC-257, 48 h, read-out: Activity
OVCAR-5 = test: Cytotoxicity against human OVCAR5 cells assessed as cell growth at 10 uM; settings: read-out: Activity
Procedure, shortened: (§2)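 NCI-60 screen: cells grown in RPMI 1640 with 5% FBS and 2 mM L-glutamine, plated at 5000–40,000 cells/well according to doubling time, and preincubated 24 h at 37 °C, 5% CO2. The single 10 µM dose (DMSO stock) was added, then incubated 48 h. Cells were TCA-fixed and stained with 0.4% SRB, read at 515 nm, and growth % calculated against time-zero and control plates.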

SF-268 = test: Cytotoxicity against human SF268 cells assessed as cell growth at 100 nM after 48 hrs by sulforhodamine B assay; settings: SF-268, 48 h, read-out: Activity
DU-145 = test: Cytotoxicity against human DU145 cells assessed as cell growth at 1 uM after 48 hrs by sulforhodamine B assay; settings: DU-145, 48 h, read-out: Activity
CAKI-1 = test: Cytotoxicity against human Caki1 cells assessed as cell growth at 10 uM; settings: read-out: Activity
Procedure, shortened: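 Single-dose NCI-60 screen at 10 µM. Cells were grown in RPMI 1640 with 5% FBS and 2 mM L-glutamine, then treated for 48 h at 37 °C. Protein was measured by SRB staining with absorbance at 515 nm. Percentage growth was recorded, and inhibition percentage was calculated as 100 minus growth percentage.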

HOP-62 [5] = test: Cytotoxicity against human HOP62 cells assessed as cell growth at 0.01 uM after 48 hrs by sulforhodamine B assay; settings: HOP-62, 48 h, read-out: Activity
T47D = test: Cytotoxicity against human T47D cells assessed as cell growth at 1 uM after 48 hrs by sulforhodamine B assay; settings: read-out: Activity
K562 = test: Cytotoxicity against human K562 cells assessed as cell growth at 100 nM after 48 hrs by sulforhodamine B assay; settings: K562, 48 h, read-out: Activity
MDA-MB-468 = test: Cytotoxicity against human MDA-MB-468 cells assessed as cell growth at 10 uM after 48 hrs by sulforhodamine B assay; settings: MDA-MB-468, 48 h, read-out: Activity
786-0 = test: Growth inhibition of human 786-0 cells after 48 hrs by sulforhodamine B assay; settings: 786-0, 48 h
Procedure, shortened: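 NCI five-dose SRB assay in RPMI 1640 with 5% FBS and 2 mM L-glutamine. Cells were preincubated 24 h, then exposed 48 h at 37 °C to five concentrations (10-fold or half-log serial dilutions from DMSO stocks). TCA fixation, SRB staining, and absorbance at 515 nm followed. IC50 was taken where [(Ti−Tz)/(C−Tz)]×100 = 50, with Tz as time-zero cell density.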

NCI-H460 [6] = test: Cytotoxicity against human NCI-H460 cells assessed as cell growth at 10 uM; settings: read-out: Activity; procedure, shortened: as §2
MDA-MB-231 = test: Cytotoxicity against human MDA-MB-231 cells assessed as cell growth at 10 uM after 48 hrs by sulforhodamine B assay; settings: MDA-MB-231, 48 h, read-out: Activity
HCT-15 = test: Cytotoxicity against human HCT15 cells assessed as cell growth at 1 uM after 48 hrs by sulforhodamine B assay; settings: HCT-15, 48 h, read-out: Activity
PC-3 = test: Cytotoxicity against human PC3 cells assessed as cell growth at 1 uM after 48 hrs by sulforhodamine B assay; settings: PC-3, 48 h, read-out: Activity
SNB-75 = test: Cytotoxicity against human SNB75 cells assessed as cell growth at 0.001 uM after 48 hrs by sulforhodamine B assay; settings: SNB-75, 48 h, read-out: Activity
UACC-257 [7] = test: Cytotoxicity against human UACC257 cells assessed as cell growth at 100 nM after 48 hrs by sulforhodamine B assay; settings: UACC-257, 48 h, read-out: Activity
SNB-19 = test: Cytotoxicity against human SNB19 cells assessed as cell growth at 10 uM; settings: read-out: Activity; procedure, shortened: as §2
COLO 205 = test: Cytotoxicity against human COLO205 cells assessed as cell growth at 100 nM after 48 hrs by sulforhodamine B assay; settings: COLO 205, 48 h, read-out: Activity
IGROV-1 = test: Cytotoxicity against human IGROV1 cells assessed as cell growth at 10 uM after 48 hrs by sulforhodamine B assay; settings: IGROV-1, 48 h, read-out: Activity
HOP-92 = test: Cytotoxicity against human HOP92 cells assessed as cell growth at 0.001 uM after 48 hrs by sulforhodamine B assay; settings: HOP-92, 48 h, read-out: Activity
HOP-62 [8] = test: Cytotoxicity against human HOP62 cells assessed as cell growth at 1 uM after 48 hrs by sulforhodamine B assay; settings: HOP-62, 48 h, read-out: Activity
SK-OV-3 = test: Growth inhibition of human SKOV3 cells after 48 hrs by sulforhodamine B assay; settings: SK-OV-3, 48 h; procedure, shortened: as §1
NCI-H522 = test: Growth inhibition of human NCI-H522 cells after 48 hrs by sulforhodamine B assay; settings: NCI-H522, 48 h; procedure, shortened: as §1
MDA-MB-435 [9] = test: Cytotoxicity against human MDA-MB-435 cells assessed as cell growth at 0.001 uM after 48 hrs by sulforhodamine B assay; settings: MDA-MB-435, 48 h, read-out: Activity
LOX IMVI [10] = test: Cytotoxicity against human LOXIMVI cells assessed as cell growth at 10 uM; settings: read-out: Activity; procedure, shortened: as §2
[11] = read-out: LC50 (the source's name)

## Cc1cc(O)cc(-c2nn(CC#N)cc2-c2ccnc(-c3ccc(Oc4ccccc4)cc3)c2)c1
MDA-MB-435 [1]
  GI50: 2.32 µM
  TGI: 6.84 µM
MDA-MB-435 [1]; [11]
  CC50: 60.6 µM
HT-29
  GI50: 1.83 µM
  TGI: 3.84 µM
HT-29; [11]
  CC50: 8.06 µM
HCT-116
  growth at 0.001 µM: 95%
LOX IMVI [2]
  growth at 0.001 µM: 100%
NCI-H460 [3]
  growth at 0.1 µM: 99%
UACC-257 [4]
  growth at 0.001 µM: 95%
OVCAR-5
  growth at 10 µM: 96.8%
SF-268
  growth at 0.1 µM: 91%
DU-145
  growth at 1 µM: -14%
CAKI-1
  growth at 10 µM: 58.8%
HOP-62 [5]
  growth at 0.01 µM: 108%
T47D
  growth at 1 µM: -26%
K562
  growth at 0.1 µM: 46%
MDA-MB-468
  growth at 10 µM: -88%
786-0
  GI50: 2.14 µM
  TGI: 5.38 µM
786-0; [11]
  CC50: 18.9 µM
NCI-H460 [6]
  growth at 10 µM: 61.4%
MDA-MB-231
  growth at 10 µM: -62%
HCT-15
  growth at 1 µM: -34%
PC-3
  growth at 1 µM: -12%
SNB-75
  growth at 0.001 µM: 86%
UACC-257 [7]
  growth at 0.1 µM: 84%
SNB-19
  growth at 10 µM: 72.8%
COLO 205
  growth at 0.1 µM: 99%
IGROV-1
  growth at 10 µM: -74%
HOP-92
  growth at 0.001 µM: 74%
HOP-62 [8]
  growth at 1 µM: 60%
SK-OV-3
  GI50: 1.2 µM
  TGI: 24.4 µM
SK-OV-3; [11]
  CC50: 49.6 µM
NCI-H522
  GI50: 2.72 µM
  TGI: 10.4 µM
NCI-H522; [11]
  CC50: 35.1 µM
MDA-MB-435 [9]
  growth at 0.001 µM: 103%
LOX IMVI [10]
  growth at 10 µM: 16.6%
